Source: ChEMBL document CHEMBL1123878, “Potential antitumor agents. 50. In vivo solid-tumor activity of derivatives of N-[2-(dimethylamino)ethyl]acridine-4-carboxamide” (J Med Chem, 1987)
Calls of active or inactive are those of the source. The calls are words filed in the database; no cut-off is given here.

How the values were obtained:
[1] = Lipophilicity index (Rm) (HPLC); assay type: physicochemical
L1210 = assay: Inhibition murine leukemia L1210 cell growth in culture; assay type: functional, cell-based; conditions: Mus musculus
Outline: (§1)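 IC50 is the drug concentration, in nM, that inhibits growth of the cultured cell line by 50%.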

HCT-8 = assay: Inhibition of human colon tumor (HCT-8) cell growth in culture; assay type: functional, cell-based; outline: as §1
P388 [2] = assay: (§2) Percentage increase in life span of tumor bearing animals compared to non treated, tumor-bearing controls when treated at the optimal dose of 100 mg/kg/day intraperitoneally; assay type: functional; conditions: Mus musculus, P388, ip; route intraperitoneal
[3] = tested on: Lewis lung carcinoma cell line; assay: as §2; assay type: functional; conditions: Mus musculus, ip, route intraperitoneal
[4] = Selectivity ratio of IC50 of HCT to IC50 of L1210 cell lines; assay type: functional
P388 [5] = assay: (§3) Percentage increase in life span of compound-treated, tumor bearing animals compared to non treated, tumor-bearing controls when treated at the optimal dose of 100 mg/kg; assay type: functional; conditions: Mus musculus
[6] = tested on: Lewis lung carcinoma cell line; assay: as §3; assay type: functional; conditions: Mus musculus
[7] = tested on: Lewis lung carcinoma cell line; assay: Percentage increase in life span of tumor bearing animals compared to non treated, tumor-bearing controls when treated at the optimal dose of 65 mg/kg/day intraperitoneally; assay type: functional; conditions: Mus musculus, ip, route intraperitoneal
[8] = tested on: Lewis lung carcinoma cell line; assay: (§4) Percentage increase in life span of tumor bearing animals compared to non treated, tumor-bearing controls when treated at the optimal dose of 150 mg/kg/day intraperitoneally; assay type: functional; conditions: Mus musculus, ip, route intraperitoneal
[9] = Base strength is expressed as pKa, determined in water at 25 degrees Centigrade by spectrophotometric method.; assay type: physicochemical
P388 [10] = assay: (§5) Percentage increase in life span of tumor bearing animals compared to non treated, tumor-bearing controls when treated at the optimal dose of 30 mg/kg/day intraperitoneally; assay type: functional; conditions: Mus musculus, P388, ip; route intraperitoneal
[11] = tested on: Lewis lung carcinoma cell line; assay: as §5; assay type: functional; conditions: Mus musculus, ip, route intraperitoneal
P388 [12] = assay: Percentage increase in life span of tumor bearing animals compared to non treated, tumor-bearing controls when treated at the optimal dose of 225 mg/kg/day intraperitoneally; IA denotes inactive; assay type: functional, organism-based; conditions: Mus musculus
Outline: (§6)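 Drug was given ip in 0.1 mL 30% v/v ethanol/water. For P388, 10^6 cells were inoculated ip and dosing was on days 1, 5 and 9, with >20% significant. For Lewis lung, 10^6 cells were inoculated iv and dosing was on days 5, 9 and 13, with >40% significant. The read-out is % lifespan increase over untreated controls.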

[13] = tested on: Lewis lung carcinoma cell line; assay: Percentage increase in life span of tumor bearing animals compared to non treated, tumor-bearing controls when treated at the optimal dose of 100 mg/kg/day intraperitoneally; IA denotes inactive; assay type: functional, organism-based; conditions: Mus musculus; outline: as §6
P388 [14] = assay: Percentage increase in life span of tumor bearing animals compared to non treated, tumor-bearing controls when treated at the optimal dose of 66 mg/kg/day intraperitoneally; assay type: functional; conditions: Mus musculus, P388, ip; route intraperitoneal
[15] = tested on: Lewis lung carcinoma cell line; assay: Percentage increase in life span of tumor bearing animals compared to non treated, tumor-bearing controls when treated at the optimal dose of 4.5 mg/kg/day intraperitoneally; IA denotes inactive; assay type: functional, organism-based; conditions: Mus musculus; outline: as §6
P388 [16] = assay: Percentage increase in life span of tumor bearing animals compared to non treated, tumor-bearing controls when treated at the optimal dose of 4.5 mg/kg/day intraperitoneally; assay type: functional; conditions: Mus musculus, P388, ip; route intraperitoneal
Nucleic Acid [17] = assay: Binding constant to poly(dG-dC)DNA by ethidium bromide displacement; assay type: nucleic-acid assay
Outline: (§7)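 Association constants derived from the drug concentration displacing 50% of bound ethidium from the polynucleotide, assuming competitive binding of drug and ethidium to DNA.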

P388 [18] = assay: Percent increase in life span of P388 tumor bearing animals compared to non treated, tumor-bearing controls when treated at the optimal dose of 150 mg/kg/day; IA denotes inactive; assay type: functional, organism-based; conditions: Mus musculus
Nucleic Acid [19] = assay: Binding constant to poly(dA-dT)DNA by ethidium bromide displacement; assay type: nucleic-acid assay; outline: as §7
P388 [20] = assay: as §4; assay type: functional; conditions: Mus musculus, P388, ip; route intraperitoneal
[21] = tested on: Lewis lung carcinoma cell line; assay: Percentage increase in life span of tumor bearing animals compared to non treated, tumor-bearing controls when administered intraperitoneally; IA denotes inactive; assay type: functional; conditions: Mus musculus; outline: as §6
P388 [22] = assay: Percentage increase in life span of tumor bearing animals compared to non treated, tumor-bearing controls when treated at the optimal dose of 13.3 mg/kg/day intraperitoneally; assay type: functional; conditions: Mus musculus, P388, ip; route intraperitoneal

| SMILES | Rm [1] | IC50 (L1210) | IC50 (HCT-8) | ILS at 100 mg/kg/day (P388 [2]) | Ratio [4] | further results |
| --- | --- | --- | --- | --- | --- | --- |
| CN(C)CCNC(=O)c1ccc(Cl)c2cc3ccccc3nc12.Cl.Cl | 0.04 | 33 nM | 370 nM | 110% | 11.2 | ILS at 100 mg/kg/day [3]: 120% |
| Cc1ccc2cc3cccc(C(=O)NCCN(C)C)c3nc2c1.Cl.Cl | -0.1 | 121 nM | 658 nM |  | 5.4 Ratio | ILS at 100 mg/kg (P388 [5]): 82%; ILS at 100 mg/kg [6]: 106% |
| CN(C)CCNC(=O)c1cccc2cc3ccc(Cl)cc3nc12.Cl | -0.06 | 6.4 nM | 350 nM |  | 54 | ILS at 65 mg/kg/day [7]: 91% |
| Cc1cc(C(=O)NCCN(C)C)c2nc3ccccc3cc2c1.Cl.Cl | -0.04 | 130 nM | 657 nM | 120% | 5.1 | ILS at 150 mg/kg/day [8]: 33% |
| COc1ccc2cc3cccc(C(=O)NCCN(C)C)c3nc2c1.Cl.Cl | -0.47 | 210 nM | 470 nM |  | 2.2 | pKa [9]: 4.59; ILS at 100 mg/kg/day [3]: 85% |
| CN(C)CCNC(=O)c1cccc2cc3cc(Cl)ccc3nc12.Cl.Cl | -0.03 | 250 nM | 610 nM | 106% | 2.4 | ILS at 100 mg/kg/day [3]: 94% |
| Cc1cccc2cc3cccc(C(=O)NCCN(C)C)c3nc12.Cl.Cl | -0.17 | 4.3 nM | 54 nM |  | 12.6 | ILS at 30 mg/kg/day (P388 [10]): 87%; ILS at 30 mg/kg/day [11]: 120% |
| Cc1ccc2cc3ccccc3nc2c1C(=O)NCCN(C)C.Cl.Cl | -0.21 | 12700 nM |  |  |  | ILS (P388 [12]): inactive; ILS [13]: inactive |
| CN(C)CCNC(=O)c1cccc2cc3ccccc3nc12.Cl.Cl | -0.2 | 105 nM | 900 nM |  | 8.6 | ILS at 66 mg/kg/day (P388 [14]): 91%; pKa [9]: 3.54 |
| CN(C)CCNC(=O)c1cccc2c(N)c3ccccc3nc12 | -1.11 |  | 55 nM |  | 3.7 | ILS [15]: inactive; ILS at 4.5 mg/kg/day (P388 [16]): 98% |
| CN(C)CCCCNC(=O)c1cccc2cc3ccccc3nc12.Cl | 0.01 | 160 nM | 930 nM | 143% | 5.8 | ILS at 100 mg/kg/day [3]: 100% |
| CN(C)CCNC(=O)c1cccc2nc3ccccc3cc12.Cl.Cl | -0.56 | 17900 nM |  |  |  | Log K (Nucleic Acid [17]): 7.7; pKa [9]: 4.24; ILS (P388 [18]): inactive; Log K (Nucleic Acid [19]): 6.87 |
| CN(C)CCCNC(=O)c1cccc2cc3ccccc3nc12.Cl.Cl | -0.1 | 370 nM | 2900 nM |  | 7.8 | ILS at 150 mg/kg/day (P388 [20]): 118%; ILS at 150 mg/kg/day [8]: 84% |
| CCN(CC)CCNC(=O)c1cccc2cc3ccccc3nc12.Cl.Cl | 0.17 | 630 nM |  |  |  | ILS at 150 mg/kg/day (P388 [20]): 61%; ILS at 150 mg/kg/day [8]: 62% |
| Cc1ccc2nc3c(C(=O)NCCN(C)C)cccc3cc2c1.Cl.Cl | -0.05 | 200 nM | 1240 nM | 68% | 6.2 | ILS at 150 mg/kg/day [8]: 85% |
| Cl.Cl.NCCNC(=O)c1cccc2cc3ccccc3nc12 | -0.28 | 275 nM | 1600 nM |  | 5.8 | ILS [21]: inactive; ILS at 13.3 mg/kg/day (P388 [22]): 24% |
